Results collected from several papers.
Compare with care: the assays were run in different laboratories.
Target: Serine/threonine-protein kinase 33 (STK33, Homo sapiens, UniProt Q9BYT3)

SMILES | effect on | action | method | tested at | endpoint | result
CN(C)c1ncnc(-c2ccc3nc(Nc4cc(CN5CCN(C(=O)CC(F)(F)F)CC5)ccn4)[nH]c3c2)c1Cl | cell-free assay |  | competition with immobilised ligand | 1 µM | remaining binding | 100%
Cn1cnc(Br)c1C1=CN(c2ncnc3[nH]cnc23)CCS1 | enzyme activity | inhibitor | radiometric | 50 nM | inhibition | 35.8%
FC(F)(F)Oc1cccc(-c2cnc3ccc(-c4ccncc4)nn23)c1 | enzyme activity | inhibitor | radiometric | 1 µM | activity vs control | 95%
Cc1ccc(C(=O)Nc2ccc(CN3CCN(C)CC3)c(C(F)(F)F)c2)cc1C#Cc1cnc2cccnn12 | enzyme activity | inhibitor |  | 23.5 nM | remaining activity | 96%
Cc1sc(C(=O)NC2COC2)cc1-n1cc(NC(=O)Nc2c(F)cccc2Cl)cn1 | enzyme activity | inhibitor |  | 10 µM | remaining activity | 87.6%
Cn1cncc1C1=CN(c2ncnc3[nH]cnc23)CCS1 | enzyme activity | inhibitor | radiometric | 50 nM | inhibition | 23.6%
CN1CC(Oc2cnc(C#N)cc2-c2ccn3nc(NC(=O)C4CC4)cc3c2)C1 | enzyme activity | inhibitor |  | 1 µM | inhibition | -3%
O=C(Nc1cnn(-c2csc(C(=O)NC3COC3)c2)c1)Nc1c(F)cccc1Cl | enzyme activity | inhibitor |  | 5 µM | remaining activity | 81.8%
Cn1nc(C(=O)NCc2ccc(C(=O)O)cc2)cc1-c1ccc2[nH]ccc2c1 | cell-free assay |  | competition with immobilised ligand | 0.1 µM | remaining binding | 87%
Nc1ncnc2occ(-c3ccc(NC(=O)Nc4cc(C(F)(F)F)ccc4F)cc3)c12 | enzyme activity | inhibitor |  | 20 µM | remaining activity | 4.3%
Cc1ncc([N+](=O)[O-])n1C(=NO)c1ccccc1C(F)(F)F | enzyme activity | inhibitor |  | 10 µM | inhibition | 11.4%
Cn1nc(C(F)(F)F)cc1-c1cnc(N2CCc3cc(S(=O)(=O)Nc4c(F)cc(Cl)cc4F)cc(N4CCCC4=O)c32)nc1 | cell-free assay |  | competition with immobilised ligand | 1 µM | remaining binding | 100%
Cc1cc(NC(=O)c2cccc3cc(-c4cccc5[nH]nc(N)c45)ccc23)ccc1F | enzyme activity | inhibitor |  | 0.1 µM | activity vs control | 126%
Cc1cc(NC(=O)c2cccc(S(F)(F)(F)(F)F)c2)cc(-n2ccn3nc(-c4cccnc4)cc23)c1 | cell-free assay |  | competition with immobilised ligand | 1 µM | remaining binding | 87.8%
Cc1cnc(NC2CCOCC2)nc1-n1cnc(C(=O)NC(CN)c2cc(F)cc(Cl)c2)c1 (stereo not shown) | enzyme activity | inhibitor | radiometric | 1 µM | remaining activity | 71%
CCS(=O)(=O)c1cc2cc(C[C@@](O)(CC(C)(C)c3ccc(F)cc3C(N)=O)C(F)(F)F)[nH]c2cn1 | cell-free assay |  | competition with immobilised ligand | 1 µM | remaining binding | 91%
Cc1ccc(Nc2nccc(N(C)c3ccc4c(C)n(C)nc4c3)n2)cc1S(N)(=O)=O | enzyme activity | inhibitor |  | 0.3 µM | inhibition | -2%
Cc1nccc(COC(=O)N2C[C@@H]3[C@@H](CNC(=O)c4ccc5[nH]nnc5c4)[C@@H]3C2)n1 | cell-free assay |  | competition with immobilised ligand | 1 µM | remaining binding | 93%
COc1cc(Nc2cnc(C#N)c(O[C@H](C)CN(C)C)n2)ncc1-c1cnn(C)c1 | enzyme activity | inhibitor | radiometric | 10 µM | remaining activity | 16%
